Results taken from ChEMBL document CHEMBL1134569, “Synthesis and in vitro and in vivo antimalarial activity of new 4-anilinoquinolines” (J Med Chem, 2001).
Where “and” joins values, the source holds several entries; their conditions need not be identical. Equal values may be shown once.

Columns and labels:
Plasmodium falciparum = assay: Inhibitory activity against chloroquine-resistant Plasmodium falciparum FcB1R; format: functional, organism-based
[1] = Cytotoxicity upon MPMs (mouse peritoneal macrophages) at 8 uM
How it was run: (§1)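 Mouse peritoneal macrophages harvested 48 h after potato-starch stimulation and seeded at 30000 cells/well. After 24 h, washed and exposed to 2-fold drug dilutions in RPMI + 5% FCS (final DMSO below 0.5%) at 37 °C, 5% CO₂, for 7 days. Toxicity scored microscopically as toxic or not versus untreated controls.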

[2] = Cytotoxicity upon MPMs (mouse peritoneal macrophages) at 32 uM; how it was run: as §1
[3] = Cytotoxicity upon MRC-5 cells (diploid embryonic lung cell line) at 8 uM; format: cell-based, MRC5; conditions: human
How it was run: (§2)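 MRC-5 human diploid embryonic lung cells seeded at 5000/well, washed after 24 h, then given 2-fold drug dilutions in RPMI + 5% FCS (final DMSO below 0.5%). Incubated at 37 °C, 5% CO₂, for 7 days. MTT read-out at 540 nm, scored as percent absorbance reduction versus untreated controls.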

[4] = Cytotoxicity upon MRC-5 cells (diploid embryonic lung cell line) at 32 uM; format: cell-based, MRC5; conditions: human; how it was run: as §2
[5] = Cytotoxicity upon MPMs (mouse peritoneal macrophages) at 2 uM; how it was run: as §1
[6] = Cytotoxicity upon MRC-5 cells (diploid embryonic lung cell line) at 1 uM; format: cell-based, MRC5; conditions: human; how it was run: as §2
[7] = Cytotoxicity upon MPMs (mouse peritoneal macrophages) at 3.1 uM conc.;NT=No Toxicity; how it was run: as §1
[8] = Cytotoxicity upon MRC-5 cells (diploid embryonic lung cell line) at 3.1 uM; format: cell-based, MRC5; conditions: human; how it was run: as §2
[9] = Cytotoxicity upon MRC-5 cells (diploid embryonic lung cell line) at 12.5 uM; format: cell-based, MRC5; conditions: human; how it was run: as §2
[10] = Cytotoxicity upon MPMs (mouse peritoneal macrophages) at 12.5 uM conc.;NT=No Toxicity; how it was run: as §1
[11] = Cytotoxicity upon MRC-5 cells (diploid embryonic lung cell line) at 6.3 uM; format: cell-based, MRC5; conditions: human; how it was run: as §2
[12] = Cytotoxicity upon MPMs (mouse peritoneal macrophages) at 6.3 uM; how it was run: as §1

Row | Compound | IC50 (Plasmodium falciparum; Plasmodium falciparum) [µM] | Cytotoxicity [1] | Cytotoxicity [2] | cytotoxicity at 8 µM [3] [%] | cytotoxicity at 32 µM [4] [%] | NT [5] | cytotoxicity at 1 µM [6] [%] | NT [7] | cytotoxicity at 3.1 µM [8] [%] | cytotoxicity at 12.5 µM [9] [%] | NT [10] | cytotoxicity at 6.3 µM [11] [%] | NT [12] | IC50 (Plasmodium falciparum)
1 | COc1ccc(CN2CCN(Cc3cc(NC(=O)CN4CCCCC4)cc(Nc4ccnc5cc(Cl)ccc45)c3)CC2)cc1 | 0.011 | Cytotoxicity upon MPMs at 32 uM | Cytotoxicity upon MPMs at 32 uM | 100 | 100 | Cytotoxicity upon MPMs at 2 uM | 50 |  |  |  |  |  |  | 
2 | CN(C)CCN(C)Cc1cc(NC(=O)CN2CCCCC2)cc(Nc2ccnc3cc(Cl)ccc23)c1 | 0.005 | Cytotoxicity upon MPMs at 32 uM | Cytotoxicity upon MPMs at 32 uM | 100 | 100 | Cytotoxicity upon MPMs at 2 uM | 43 |  |  |  |  |  |  | 
3 | CC1CCN(CCCCC(=O)Nc2cc(CO)cc(Nc3ccnc4cc(Cl)ccc34)c2)CC1 | 0.465 |  |  |  |  |  |  | Cytotoxicity upon MPMs at 6.3 uM | 0 | 0 | Cytotoxicity upon MPMs at 6.3 uM | 0 | Cytotoxicity upon MPMs at 6.3 uM | 
4 | O=C(CN1CCCCC1)Nc1cc(CN2CCN(C(c3ccccc3)c3ccccc3)CC2)cc(Nc2ccnc3cc(Cl)ccc23)c1 | 0.0125 | Cytotoxicity upon MPMs at 32 uM | Cytotoxicity upon MPMs at 32 uM | 97 | 98 | Cytotoxicity upon MPMs at 2 uM | 87 |  |  |  |  |  |  | 
5 | O=C(CN1CCCCC1)Nc1cc(CNCc2ccccc2)cc(Nc2ccnc3cc(Cl)ccc23)c1 | 0.0085 | Cytotoxicity upon MPMs at 32 uM | Cytotoxicity upon MPMs at 32 uM | 100 | 100 | Cytotoxicity upon MPMs at 2 uM | 96 |  |  |  |  |  |  | 
6 | O=C(CN1CCCCC1)Nc1cc(CN2CCCC2)cc(Nc2ccnc3cc(Cl)ccc23)c1 | 0.0069 | Cytotoxicity upon MPMs at 32 uM | Cytotoxicity upon MPMs at 32 uM | 100 | 100 | Cytotoxicity upon MPMs at 2 uM | 0 |  |  |  |  |  |  | 
7 | O=C(CN1CCCCC1)Nc1cc(CN2CCN(Cc3ccc([N+](=O)[O-])cc3)CC2)cc(Nc2ccnc3cc(Cl)ccc23)c1 | 0.0132 | Cytotoxicity upon MPMs at 32 uM | Cytotoxicity upon MPMs at 32 uM | 99 | 100 | Cytotoxicity upon MPMs at 2 uM | 0 |  |  |  |  |  |  | 
8 | O=CNc1cc(CO)cc(Nc2ccnc3cc(Cl)ccc23)c1 | 0.36 |  |  |  |  |  |  | Cytotoxicity upon MPMs at 6.3 uM | 0 | 0 | Cytotoxicity upon MPMs at 6.3 uM | 0 | Cytotoxicity upon MPMs at 6.3 uM | 
9 | O=C(CN1CCc2ccccc2C1)Nc1cc(CO)cc(Nc2ccnc3cc(Cl)ccc23)c1 | 1.45 |  |  |  |  |  |  |  | 0 | 0 |  | 0 |  | 
10 | O=C(C[n+]1ccccc1)Nc1cc(CO)cc(Nc2ccnc3cc(Cl)ccc23)c1.[Cl-] | 0.927 |  |  |  |  |  |  | Cytotoxicity upon MPMs at 6.3 uM | 0 | 0 | Cytotoxicity upon MPMs at 6.3 uM | 0 | Cytotoxicity upon MPMs at 6.3 uM | 
11 | O=C(CNCc1ccc(Cl)cc1)Nc1cc(CO)cc(Nc2ccnc3cc(Cl)ccc23)c1 | 0.855 |  |  |  |  |  |  |  | 0 | 0 |  | 0 |  | 
12 | CC1CCN(CCCCCC(=O)Nc2cc(CO)cc(Nc3ccnc4cc(Cl)ccc34)c2)CC1 | 0.304 |  |  |  |  |  |  | Cytotoxicity upon MPMs at 6.3 uM | 0 | 0 | Cytotoxicity upon MPMs at 6.3 uM | 0 | Cytotoxicity upon MPMs at 6.3 uM | 
13 | O=C(CN1CCCCC1)Nc1cc(CN2CCC(O)CC2)cc(Nc2ccnc3cc(Cl)ccc23)c1 | 0.0065 | Cytotoxicity upon MPMs at 32 uM | Cytotoxicity upon MPMs at 32 uM | 100 | 100 | Cytotoxicity upon MPMs at 2 uM | 0 |  |  |  |  |  |  | 
14 | CN1CCN(Cc2cc(NC(=O)CN3CCCCC3)cc(Nc3ccnc4cc(Cl)ccc34)c2)CC1 | 0.0075 | Cytotoxicity upon MPMs at 32 uM | Cytotoxicity upon MPMs at 32 uM | 80 | 83 | Cytotoxicity upon MPMs at 2 uM | 0 |  |  |  |  |  |  | 
15 | O=C(CO)Nc1cc(CO)cc(Nc2ccnc3cc(Cl)ccc23)c1 | > 1 |  |  |  |  |  |  | Cytotoxicity upon MPMs at 6.3 uM | 0 | 0 | Cytotoxicity upon MPMs at 6.3 uM | 0 | Cytotoxicity upon MPMs at 6.3 uM | 
16 | O=C(CN1CCCCC1)Nc1cc(CNCc2ccc(C(F)(F)F)cc2)cc(Nc2ccnc3cc(Cl)ccc23)c1 | 0.0055 | Cytotoxicity upon MPMs at 32 uM | Cytotoxicity upon MPMs at 32 uM | 100 | 100 | Cytotoxicity upon MPMs at 2 uM | 0 |  |  |  |  |  |  | 
17 | CC1CCN(CCCCCCCC(=O)Nc2cc(CO)cc(Nc3ccnc4cc(Cl)ccc34)c2)CC1 | 0.308 |  |  |  |  |  |  | Cytotoxicity upon MPMs at 6.3 uM | 0 | 0 | Cytotoxicity upon MPMs at 6.3 uM | 0 | Cytotoxicity upon MPMs at 6.3 uM | 
18 | O=C(CN1CCC(O)CC1)Nc1cc(CO)cc(Nc2ccnc3cc(Cl)ccc23)c1 | 1.05 |  |  |  |  |  |  |  | 0 | 0 |  | 0 |  | 
19 | O=C(CN1CCCCC1)Nc1cc(CNC(c2ccccc2)c2ccccc2)cc(Nc2ccnc3cc(Cl)ccc23)c1 | 0.0091 | Cytotoxicity upon MPMs at 32 uM | Cytotoxicity upon MPMs at 32 uM | 100 | 100 | Cytotoxicity upon MPMs at 2 uM | 0 |  |  |  |  |  |  | 
20 | O=C(CN1CCCCC1)Nc1cc(CN2CCN(Cc3ccc(Cl)cc3)CC2)cc(Nc2ccnc3cc(Cl)ccc23)c1 | 0.0115 | Cytotoxicity upon MPMs at 32 uM | Cytotoxicity upon MPMs at 32 uM | 100 | 100 | Cytotoxicity upon MPMs at 2 uM | 0 |  |  |  |  |  |  | 
21 | O=C(CN1CCCCC1)Nc1cc(CNc2ccccc2)cc(Nc2ccnc3cc(Cl)ccc23)c1 | 0.0212 | Cytotoxicity upon MPMs at 32 uM | Cytotoxicity upon MPMs at 32 uM | 100 | 100 | Cytotoxicity upon MPMs at 2 uM | 0 |  |  |  |  |  |  | 
22 | O=C(CN1CCCCC1)Nc1cc(CNCCN2CCCC2)cc(Nc2ccnc3cc(Cl)ccc23)c1 | 0.0102 |  | Cytotoxicity upon MPMs at 32 uM | 100 | 100 | Cytotoxicity upon MPMs at 2 uM |  |  |  |  |  |  |  | 0.0066 µM and 0.0079 µM
23 | O=C(CN1CCCCC1)Nc1cc(CN2CCN(CCO)CC2)cc(Nc2ccnc3cc(Cl)ccc23)c1 | 0.0115 | Cytotoxicity upon MPMs at 32 uM | Cytotoxicity upon MPMs at 32 uM | 100 | 100 | Cytotoxicity upon MPMs at 2 uM | 0 |  |  |  |  |  |  | 
24 | O=C(CN1CCCCC1)Nc1cc(CN2CCN(Cc3ccccc3)CC2)cc(Nc2ccnc3cc(Cl)ccc23)c1 | 0.013 | Cytotoxicity upon MPMs at 32 uM | Cytotoxicity upon MPMs at 32 uM | 100 | 100 | Cytotoxicity upon MPMs at 2 uM | 0 |  |  |  |  |  |  | 
25 | O=C(CN1CCCCC1)Nc1cc(CN2CCN(Cc3ccc4c(c3)OCO4)CC2)cc(Nc2ccnc3cc(Cl)ccc23)c1 | 0.0069 | Cytotoxicity upon MPMs at 32 uM | Cytotoxicity upon MPMs at 32 uM | 99 | 100 | Cytotoxicity upon MPMs at 2 uM | 86 |  |  |  |  |  |  | 
26 | O=C(CN1CCCCC1)Nc1cc(CN2CCN(c3ccccc3)CC2)cc(Nc2ccnc3cc(Cl)ccc23)c1 | 0.0055 | Cytotoxicity upon MPMs at 32 uM | Cytotoxicity upon MPMs at 32 uM | 100 | 100 | Cytotoxicity upon MPMs at 2 uM | 0 |  |  |  |  |  |  | 
27 | CC(C)(C)NCc1cc(NC(=O)CN2CCCCC2)cc(Nc2ccnc3cc(Cl)ccc23)c1 | 0.0037 | Cytotoxicity upon MPMs at 32 uM | Cytotoxicity upon MPMs at 32 uM | 100 | 100 | Cytotoxicity upon MPMs at 2 uM | 0 |  |  |  |  |  |  | 
